ChEMBL document CHEMBL1127349, “6,7,8,9-Tetrahydro-N,N-di-n-propyl-3H-benzindol-8-amines. Derivatives as potent and orally active serotonin 5-HT1A receptor agonists” (J Med Chem, 1994)
Calls of active or inactive are those of the source. The rule behind the calls is not given here.

Columns and labels:
Rattus norvegicus [1] = assay: Motor activity was measured by motility testing on injecting the compound subcutaneously into rats at the dose of 12.5 umol/kg; type: functional
How it was run: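 Rats given reserpine 5 mg/kg sc 18 h beforehand, then test compound sc in neck (n = 4). Placed singly in photocell motility meters straight after dosing; counts recorded for 30 min, gross behaviour observed throughout. Value as counts/30 min with SEM.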

Rattus norvegicus [2] = species: Rattus norvegicus; assay: Log concentration to inhibit 5-HTP accumulation was determined in rat limbic system; type: functional
How it was run: (§1)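 Reserpine-pretreated (5 mg/kg sc, 18 h) male Sprague-Dawley rats, 200–300 g; compounds in saline given sc. DOPA and 5-HTP in limbic system, striatum and hemispheres measured by HPLC with electrochemical detection. Dose–response curves of 4–6 doses (n = 4) per area, fitted to variable-slope sigmoid on log data to give ED50.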

D(2) dopamine receptor = D(2) dopamine receptor (Rattus norvegicus, UniProt P61169); assay: Displacement of the radioligand [3H]spiperone from D2 receptor
How it was run: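 Rat striatal membranes in 50 mM potassium phosphate buffer, incubated with 0.5 nM [3H]spiperone (3 mg tissue) 10 min at 37 °C. Nonspecific binding defined with 10 μM 6,7-ADTN. IC50 converted to Ki by Cheng–Prusoff; 3–7 experiments, each concentration in triplicate.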

Rattus norvegicus [3] = species: Rattus norvegicus; assay: The concentration yielding a half maximal decrease of the 5-HTP was determined in rat limbic system.; type: functional
Rattus norvegicus [4] = species: Rattus norvegicus; assay: The concentration yielding a half maximal decrease of the 5-HTP was determined in rat brain striatum.; type: functional
Rattus norvegicus [5] = species: Rattus norvegicus; assay: The concentration yielding a half maximal decrease of the DOPA was determined in rat limbic system.; type: functional
Rattus norvegicus [6] = species: Rattus norvegicus; assay: Log concentration to inhibit 5-HTP accumulation was determined in rat brain hemispheres; type: functional; how it was run: as §1
Rattus norvegicus [7] = assay: The concentration yielding a half maximal decrease of the DOPA was determined in rat brain hemispheres; Inactive at 50 umol/kg; type: functional, organism-based; how it was run: as §1
Rattus norvegicus [8] = species: Rattus norvegicus; assay: Log concentration to inhibit DOPA accumulation was determined in rat limbic system; type: functional; how it was run: as §1
Rattus norvegicus [9] = species: Rattus norvegicus; assay: Log concentration to inhibit 5-HTP accumulation was determined in rat brain striatum; type: functional; how it was run: as §1
Rattus norvegicus [10] = species: Rattus norvegicus; assay: The concentration yielding a half maximal decrease of the 5-HTP was determined in rat brain hemispheres.; type: functional
Rattus norvegicus [11] = species: Rattus norvegicus; assay: Log concentration to inhibit DOPA accumulation was determined in rat brain striatum; type: functional; how it was run: as §1
[12] = target: T1, 5-hydroxytryptamine receptor 1A (Rattus norvegicus, UniProt P19327); assay: Displacement of the radioligand [3H]8-OH-DPAT from 5-hydroxytryptamine 1A receptor
T1 sequence (P19327 whole entry): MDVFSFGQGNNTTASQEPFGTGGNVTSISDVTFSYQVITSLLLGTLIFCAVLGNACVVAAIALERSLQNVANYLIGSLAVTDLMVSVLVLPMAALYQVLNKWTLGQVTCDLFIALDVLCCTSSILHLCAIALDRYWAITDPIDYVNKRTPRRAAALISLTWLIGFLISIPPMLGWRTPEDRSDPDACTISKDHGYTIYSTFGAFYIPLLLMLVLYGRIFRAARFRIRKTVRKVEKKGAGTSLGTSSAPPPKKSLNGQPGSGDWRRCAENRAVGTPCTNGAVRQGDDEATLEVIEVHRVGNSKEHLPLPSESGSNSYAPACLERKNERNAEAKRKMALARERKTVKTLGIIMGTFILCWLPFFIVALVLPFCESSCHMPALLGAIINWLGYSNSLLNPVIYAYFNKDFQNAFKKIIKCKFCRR
How it was run: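 Rat whole brain minus brain stem and cerebellum, washed membranes in 50 mM Tris pH 8.0 with 120 mM NaCl, 4 mM CaCl2, 4 mM MgCl2, 10 μM pargyline. Nonspecific with 10 μM 5-HT. IC50 by semilog linear regression, Ki via Cheng–Prusoff; 3–7 experiments, triplicates.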

Rattus norvegicus [13] = species: Rattus norvegicus; assay: The concentration yielding a half maximal decrease of the DOPA was determined in rat brain striatum.; type: functional
[14] = Time taken to reach maximum concentration after administration of 40 umol/kg dose perorally; type: ADME, organism-based; settings: in vivo, po
How it was run: (§2)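 Male Sprague-Dawley rats, starved 18 h for the oral arm, dosed iv or po. Blood sampled at intervals up to 12 h. Compound measured by GC/mass spectrometry against an internal standard, with a standard curve over 2–1000 pmol/mL in blank blood. tmax read from concentration–time curves, n = 4–6.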

Rattus norvegicus [15] = species: Rattus norvegicus; assay: The concentration yielding a half maximal decrease of the DOPA was determined in rat brain hemispheres; type: functional
[16] = Area under the curve after intravenous administration at a dose of 5 umol/kg; type: ADME; settings: in vivo
How it was run: (§3)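 Male Sprague-Dawley rats, iv dosing. Blood sampled at intervals up to 12 h, plasma drug levels by GC/MS with internal standard and a 2–1000 pmol/mL standard curve in blank blood. AUC from total area of concentration–time curve; iv n = 3 (table values SEM, n = 4–6).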

[17] = Half life in plasma after administration of 5 umol/kg dose intravenously; type: ADME, organism-based; settings: iv; how it was run: as §3
[18] = Maximum concentration in plasma after administration of 40 umol/kg dose perorally; type: ADME, organism-based; set-up: dose 40 umol/kg, route oral; settings: po
How it was run: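 Male Sprague-Dawley rats starved 18 h, dosed orally. Blood samples over up to 12 h, drug quantified by GC/MS against internal standard (2–1000 pmol/mL standard curve). Cmax read from concentration–time curve; SEM, n = 4–6.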

[19] = Time taken to reach maximum concentration after administration of 5 umol/kg dose intravenously; type: ADME, organism-based; settings: in vivo, iv; how it was run: as §2
[20] = Bioavailability in rats after 2 mg/kg (i.v.) and 10 mg/kg (p.o.) administration; type: ADME, organism-based; settings: rat, in vivo, po
[21] = Maximum concentration in plasma after administration of 5 umol/kg dose intravenously; type: ADME, organism-based; set-up: dose 5 umol/kg, route intravenous; settings: iv; how it was run: as §3
Rattus norvegicus [22] = species: Rattus norvegicus; assay: Log concentration to inhibit DOPA accumulation was determined in rat brain hemispheres; type: functional; how it was run: as §1
Rattus norvegicus [23] = assay: The concentration yielding a half maximal decrease of the DOPA was determined in rat brain hemispheres; Partial response at 50 umol/kg; type: functional, organism-based; how it was run: as §1
Rattus norvegicus [24] = species: Rattus norvegicus; assay: The concentration yielding a half maximal decrease of the 5-HTP was determined in rat brain striatum; type: functional; how it was run: as §1
Rattus norvegicus [25] = species: Rattus norvegicus; assay: The concentration yielding a half maximal decrease of the DOPA was determined in rat brain striatum; type: functional; how it was run: as §1
Rattus norvegicus [26] = species: Rattus norvegicus; assay: The concentration yielding a half maximal decrease of the 5-HTP was determined in rat limbic system; type: functional; how it was run: as §1
Rattus norvegicus [27] = species: Rattus norvegicus; assay: The concentration yielding a half maximal decrease of the DOPA was determined in rat limbic system; type: functional
Rattus norvegicus [28] = species: Rattus norvegicus; assay: The concentration yielding a half maximal decrease of the 5-HTP was determined in rat brain hemispheres; type: functional; how it was run: as §1
Rattus norvegicus [29] = assay: The concentration yielding a half maximal decrease of the DOPA was determined in rat brain hemispheres; inactive at 50 umol/kg; type: functional, organism-based; how it was run: as §1
Rattus norvegicus [30] = assay: Motor activity was measured by motility testing on injecting the compound subcutaneously into rats at the dose of 0.02 umol/kg (1a) and 3.5 umol/kg (1b)
Rattus norvegicus [31] = assay: The concentration yielding a half maximal decrease of the DOPA was determined in rat limbic system; inactive at 45 umol/kg; type: functional, organism-based
Rattus norvegicus [32] = assay: The concentration yielding a half maximal decrease of the DOPA was determined in rat brain hemispheres; inactive at 45 umol/kg; type: functional, organism-based; how it was run: as §1
Rattus norvegicus [33] = assay: The concentration yielding a half maximal decrease of the DOPA was determined in rat brain striatum; inactive at 45 umol/kg; type: functional, organism-based
Rattus norvegicus [34] = assay: The concentration yielding a half maximal decrease of the DOPA was determined in rat brain striatum; Partial response 50 umol/kg; type: functional, organism-based
Rattus norvegicus [35] = assay: The concentration yielding a half maximal decrease of the 5-HTP was determined in rat limbic system; inactive at 50 umol/kg; type: functional, organism-based; how it was run: as §1
Rattus norvegicus [36] = assay: The concentration yielding a half maximal decrease of the 5-HTP was determined in rat brain hemispheres; inactive at 50 umol/kg; type: functional, organism-based; how it was run: as §1
Rattus norvegicus [37] = assay: The concentration yielding a half maximal decrease of the DOPA was determined in rat limbic system; Partial response 50 umol/kg; type: functional, organism-based
Rattus norvegicus [38] = assay: The concentration yielding a half maximal decrease of the 5-HTP was determined in rat brain striatum; inactive at 50 umol/kg; type: functional, organism-based; how it was run: as §1

Sequence of D(2) dopamine receptor (P61169 whole entry): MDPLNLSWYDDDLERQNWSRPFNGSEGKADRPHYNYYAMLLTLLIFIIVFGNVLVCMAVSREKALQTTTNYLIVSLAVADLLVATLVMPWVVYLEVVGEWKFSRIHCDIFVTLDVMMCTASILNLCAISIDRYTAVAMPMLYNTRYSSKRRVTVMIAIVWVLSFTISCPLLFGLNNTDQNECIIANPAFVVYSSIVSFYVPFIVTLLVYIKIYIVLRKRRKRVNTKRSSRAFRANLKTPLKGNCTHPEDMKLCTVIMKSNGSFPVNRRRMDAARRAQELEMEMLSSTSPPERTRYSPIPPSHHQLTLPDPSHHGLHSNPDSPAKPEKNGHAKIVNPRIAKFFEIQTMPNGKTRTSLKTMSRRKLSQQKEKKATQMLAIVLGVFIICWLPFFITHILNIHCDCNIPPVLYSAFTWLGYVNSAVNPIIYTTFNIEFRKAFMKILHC

CCCN(CCC)[C@H]1CCc2ccc3[nH]ccc3c2C1
Activity (Rattus norvegicus [1]): 29 Counts 30min-1

CCCN(CCC)[C@H]1CCc2ccc3[nH]cc(C#N)c3c2C1
pED50 (Rattus norvegicus [2]): 7.93 | Ki (D(2) dopamine receptor): 8020 nM | ED50 (Rattus norvegicus [3]): 0.12 µmol/kg | ED50 (Rattus norvegicus [4]): 0.089 µmol/kg | ED50 (Rattus norvegicus [5]): 42 µmol/kg | pED50 (Rattus norvegicus [6]): 6.81 | Activity (Rattus norvegicus [1]): 300 Counts 30min-1 | ED50 (Rattus norvegicus [7]): inactive | pED50 (Rattus norvegicus [8]): 4.37 | pED50 (Rattus norvegicus [9]): 7.05 | ED50 (Rattus norvegicus [10]): 0.15 µmol/kg | pED50 (Rattus norvegicus [11]): 4.29 | Ki [12]: 2.9 nM | ED50 (Rattus norvegicus [13]): 52 µmol/kg

CCCN(CCC)C1CCc2ccc3[nH]cc(C#N)c3c2C1 (stereo unspecified)
pED50 (Rattus norvegicus [2]): 6.77 | Ki (D(2) dopamine receptor): 439 nM | Tmax [14]: 2.25 h | ED50 (Rattus norvegicus [15]): 5.2 µmol/kg | ED50 (Rattus norvegicus [3]): 0.17 µmol/kg | AUC [16]: 1115 pM/kg | ED50 (Rattus norvegicus [4]): 0.22 µmol/kg | ED50 (Rattus norvegicus [5]): 1.05 µmol/kg | pED50 (Rattus norvegicus [6]): 6.35 | Activity (Rattus norvegicus [1]): 317 Counts 30min-1 | pED50 (Rattus norvegicus [8]): 5.98 | pED50 (Rattus norvegicus [9]): 6.65 | half-life [17]: 90 min | ED50 (Rattus norvegicus [10]): 0.45 µmol/kg | pED50 (Rattus norvegicus [11]): 5.49 | Cmax [18]: 1500 nM | Tmax [19]: 2 min | bioavailability [20]: 54% | Ki [12]: 1.8 nM | ED50 (Rattus norvegicus [13]): 3.2 µmol/kg | Cmax [21]: 1730 nM | pED50 (Rattus norvegicus [22]): 5.29

CCCN(CCC)[C@@H]1CCc2ccc3[nH]ccc3c2C1
Activity (Rattus norvegicus [1]): 82 Counts 30min-1

CCCN(CCC)C1CCc2ccc3[nH]cc(Cl)c3c2C1 (stereo unspecified)
pED50 (Rattus norvegicus [2]): 5.86 | Ki (D(2) dopamine receptor): 317 nM | ED50 (Rattus norvegicus [3]): 1.4 µmol/kg | ED50 (Rattus norvegicus [4]): 1.7 µmol/kg | ED50 (Rattus norvegicus [5]): 3.7 µmol/kg | pED50 (Rattus norvegicus [6]): 5.85 | pED50 (Rattus norvegicus [8]): 5.43 | pED50 (Rattus norvegicus [9]): 5.78 | ED50 (Rattus norvegicus [10]): 1.4 µmol/kg | pED50 (Rattus norvegicus [11]): 5.47 | Ki [12]: 12.6 nM | ED50 (Rattus norvegicus [23]): Weak activity | ED50 (Rattus norvegicus [13]): 3.4 µmol/kg

CCCN(CCC)C1CCc2cc3c(C=O)c[nH]c3cc2C1 (stereo unspecified)
ED50 (Rattus norvegicus [24]): 18 µmol/kg | pED50 (Rattus norvegicus [2]): 4.88 | Ki (D(2) dopamine receptor): 700 nM | ED50 (Rattus norvegicus [25]): 16.7 µmol/kg | pED50 (Rattus norvegicus [6]): 4.87 | ED50 (Rattus norvegicus [26]): 13 µmol/kg | pED50 (Rattus norvegicus [8]): 4.78 | pED50 (Rattus norvegicus [9]): 4.74 | ED50 (Rattus norvegicus [27]): 27.8 µmol/kg | ED50 (Rattus norvegicus [28]): 14 µmol/kg | ED50 (Rattus norvegicus [29]): inactive | Ki [12]: 4720 nM | Counts/30 min (Rattus norvegicus [30]): 172

CCCN(CCC)C1CCc2cccc(O)c2C1 (stereo unspecified) [8-OH-DPAT]
ED50 (Rattus norvegicus [31]): inactive | ED50 (Rattus norvegicus [32]): inactive | Counts/30 min (Rattus norvegicus [30]): 66 | ED50 (Rattus norvegicus [33]): inactive

CCCN(CCC)C1CCc2ccc3c(c2C1)N(C=O)CC3 (stereo unspecified)
ED50 (Rattus norvegicus [34]): Weak activity | Ki (D(2) dopamine receptor): > 16000 nM | ED50 (Rattus norvegicus [35]): inactive | ED50 (Rattus norvegicus [36]): inactive | ED50 (Rattus norvegicus [37]): Weak activity | ED50 (Rattus norvegicus [29]): inactive | Ki [12]: 550 nM | ED50 (Rattus norvegicus [38]): inactive
